Compound activity as filed in PubChem BioAssay.
The entries come from a sample that favours hits as a whole.
T cruzi intra: intracellular Trypanosoma cruzi inhibition; intracellular Trypanosoma cruzi in host cells, plate reader; activity score (inhibition), % at 5.01 µM; 22,000 compounds, 4.9% hits; AID 651903; in the data active means activity score above about 55%;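 further: parasites and compound incubated about four days before reading; 0% = median of neutral control wells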
INS-1E rescue: rescue of cytokine-induced death in INS-1E beta cells | INS-1E cytokine-induced death, ATP luminescence, 48 h; normalised: neutral wells 0, positive control 100 | protection from cytokine-induced ATP loss, % at 10 µM | 20,000 compounds, 0.1% hits | AID 488910;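 active means mean replicate protection from cytokine-induced ATP loss at least 50% and at least 75% of replicates each reaching 50%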
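Assay system: INS-1E rat cells / Quantity: 8000 cells per well / Medium: RPMI without phenol red, 5% FBS / Probe or stimulus: three-cytokine cocktail (IFN-γ, TNF-α, IL-1β) / Dosing: one compound concentration, pin transfer / Timing: 48 h co-treatment, 10 min post-lysis read / Technique: CellTiter-Glo luminescence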
YB-1 expression: YB-1 expression inhibition | U2OS, qRT-PCR YB-1 vs CDIP delta delta Cp, 16 h; active compounds read high; zero = DMSO, each unit about twofold | delta delta Cp (YB-1 minus CDIP) (concentration not given with the values) | 30,000 compounds, 0.37% hits;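 active means delta delta Cp rounded down to an integer at or above 3, about 3 SD of DMSO wells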;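 further: higher means less YB-1 transcript or more CDIP transcript relative to DMSO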
* marks the source's active call; other numbers are inactive results; nt = not tested or not shown.

SMILES | T cruzi intra | INS-1E rescue | YB-1 expression
OC(COc1ccc(F)cc1)(c1ccc(Cl)cc1)c1ccc(Cl)cc1 | nt | nt | -0.37
C[C@@H]1CN([C@H](C)CO)C(=O)c2cccc(NC(=O)Nc3ccc(C(F)(F)F)cc3)c2O[C@H]1CN(C)Cc1ccc(Cl)c(Cl)c1 | 87* | -36 | 0.18
C[C@@H]1CN([C@@H](C)CO)C(=O)Cc2cc(NC(=O)Nc3ccc(C(F)(F)F)cc3)ccc2O[C@@H]1CN(C)Cc1ccc(Oc2ccccc2)cc1 | 74* | -8 | 0.32
C[C@H](CO)N1C[C@H](C)[C@H](CN(C)S(=O)(=O)c2ccc(Oc3ccccc3)cc2)OCc2cnnn2CCCC1=O | 70* | 8 | 0.24
Cc1c(NC(=O)C(C)(C)C)c(=O)n(-c2ccccc2)n1C | nt | nt | -0.46
C[C@H]1CN([C@@H](C)CO)C(=O)c2cccc(NC(=O)c3ccncc3)c2O[C@@H]1CN(C)Cc1ccc(-c2ccccc2)cc1 | 79* | -16 | -0.26
C[C@@H]1CN([C@@H](C)CO)C(=O)c2cccc(NC(=O)c3ccncc3)c2O[C@@H]1CN(C)Cc1ccc2c(c1)OCO2 | -1 | 3 | 0.13
COc1ccccc1CN1C(=O)c2ccccc2[C@@]2(Cc3ccccc3N(CCCN(C)C)C2=O)[C@@H]1c1ccc(CO)cc1 | nt | nt | 0.0041
O=C(NO)c1cccc(C(=O)N/N=C/c2ccc(O)c(O)c2O)c1 | 61* | 8 | -0.043
C[C@@H]1CCCCO[C@H](CN(C)Cc2ccc3c(c2)OCO3)[C@@H](C)CN([C@H](C)CO)C(=O)c2cc(NC(=O)Nc3ccc4c(c3)OCO4)ccc2O1 | 1 | 6 | 0.24
C[C@@H]1CN([C@H](C)CO)C(=O)Cc2cc(NC(=O)Nc3ccc4c(c3)OCO4)ccc2O[C@H]1CN(C)C(=O)Nc1ccc(C(F)(F)F)cc1 | -9 | -1 | -0.21
COc1ccc(NC(=O)N(C)C[C@@H]2Oc3c(NC(=O)Nc4ccc(C(F)(F)F)cc4)cccc3C(=O)N([C@H](C)CO)C[C@H]2C)cc1 | 60* | -12 | 0.1
C/C1=C/C[C@]2(C)C(=O)C(=O)C([C@H](C)CO)[C@H]2C/C=C(/C)[C@@H](O)CC/C(C)=C\CC1 (stereo partly drawn) | nt | nt | -0.59
C/C(=C/CCC(CO)C1CCC2(C)C3CCC4C(C)(C)C(OC5OC(CO)C(O)C(O)C5O)CC(O)C45CC35CCC12C)COC1OC(CO)C(O)C(O)C1O (stereo not drawn) | nt | nt | 0.17
O=C(Nc1ccc([N+](=O)[O-])cc1O)Nc1ccccc1Br | nt | nt | 3*
COc1ccc(S(=O)(=O)N(C)C[C@H]2Oc3ccc(NS(=O)(=O)c4ccc(C)cc4)cc3CC(=O)N([C@@H](C)CO)C[C@H]2C)cc1 | 53 | 0 | -0.19
C[C@@H]1CN([C@H](C)CO)C(=O)c2cc(NS(=O)(=O)c3ccccc3)ccc2O[C@@H]1CN(C)C(=O)Nc1ccc2c(c1)OCO2 | -3 | 6 | 0.068
C[C@@H]1CCCCO[C@@H](CN(C)Cc2ccc(C(F)(F)F)cc2)[C@@H](C)CN([C@H](C)CO)C(=O)c2cc(NS(=O)(=O)c3ccc(F)cc3)ccc2O1 | 64* | -63 | -0.18
COc1cccc(S(=O)(=O)N(C)C[C@@H]2Oc3ncc(-c4cccc(C(F)(F)F)c4)cc3C(=O)N([C@H](C)CO)C[C@@H]2C)c1 | 57* | nt | -0.014
C[C@@H]1CCCCO[C@H](CN(C)S(=O)(=O)c2ccc(Cl)cc2)[C@@H](C)CN([C@H](C)CO)C(=O)c2cc(NS(=O)(=O)c3ccc(Cl)cc3)ccc2O1 | 28 | -6 | -0.03
C=C(C)[C@@H]1CC=C(/C=N/NC(=O)CCCCCC(=O)O)CC1 | -14 | 5 | 0.1
COC(=O)C(CC#Cc1ccc2c(c1)[C@]1(C(=O)N2)[C@H](c2ccc(O)cc2)N2[C@H](c3ccccc3)[C@H](c3ccccc3)OC(=O)[C@H]2[C@@H]1C(=O)O)C(=O)OC | nt | nt | 0.027
C[C@H](CO)N1C[C@H](C)[C@H](CN(C)Cc2ccccc2)Oc2ccc(NC(=O)Nc3cccc4ccccc34)cc2CC1=O | 40 | -11 | 0.13
C[C@H](CO)N1C[C@H](C)[C@H](CN(C)S(=O)(=O)c2cccc(F)c2)Oc2ncc(C#Cc3ccc(C(F)(F)F)cc3)cc2C1=O | 85* | nt | 0.11
Cc1nc(SC2CCCCN(C(=O)c3ccc(Cl)cc3)C2=O)c2c3c(sc2n1)CCCC3 (stereo not drawn) | nt | nt | -0.2
SMILES | T cruzi intra | INS-1E rescue | YB-1 expression
C[C@@H]1CN([C@@H](C)CO)C(=O)c2cc(NC(=O)Nc3ccc4c(c3)OCO4)ccc2O[C@@H]1CN(C)Cc1ccc(C(=O)Nc2ccccc2N)cc1 | 46 | 4 | -0.23
C[C@H]1CN([C@@H](C)CO)C(=O)Cc2cc(N(C)C)ccc2O[C@@H]1CN(C)Cc1ccc(C(=O)Nc2ccccc2N)cc1 | 70* | 6 | -0.18
CC(C)(C)OC(=O)N1CCC[C@H]1/C=N/NC(=O)CCCCCC(=O)Nc1ccccc1O | 2 | -5 | -0.97
C[C@@H]1CN([C@@H](C)CO)C(=O)c2cccc(NC(=O)c3ccncc3)c2O[C@@H]1CN(C)Cc1ccncc1 | -7 | 9 | 0.12
C[C@@H]1CN([C@@H](C)CO)C(=O)c2cccc(NC(=O)Nc3ccccc3)c2O[C@@H]1CN(C)Cc1ccc(C(=O)O)cc1 | -18 | 7 | 0.18
C[C@@H]1CN([C@@H](C)CO)C(=O)Cc2cc(NC(=O)Nc3cccc4ccccc34)ccc2O[C@@H]1CN(C)Cc1ccc2c(c1)OCO2 | 53 | -16 | 0.0088
C[C@H](CO)N1C[C@H](C)[C@@H](CN(C)CC2CCCCC2)Oc2c(NC(=O)NC3CCCCC3)cccc2C1=O | 23 | -13 | -0.43
COc1ccc([C@H]2C=C(C(=O)NCc3ccccc3)O[C@@H](OCc3ccc(CO)cc3)C2)cc1 | nt | nt | 3.3*
COc1ccc(S(=O)(=O)Nc2ccc3c(c2)C(=O)N([C@@H](C)CO)C[C@H](C)[C@H](CN(C)Cc2ccc(Oc4ccccc4)cc2)O3)cc1 | 74* | -48 | -0.33
C[C@@H]1CN([C@H](C)CO)C(=O)c2cc(NC(=O)Nc3ccc(C(F)(F)F)cc3)ccc2O[C@@H]1CN(C)S(=O)(=O)c1ccccc1 | 11 | -1 | 0.17
O=C(CCCCCC(=O)N/N=C/c1cc(O)ccc1[N+](=O)[O-])NO | -5 | -5 | -0.16
C=C1C(=O)O[C@@H]2/C=C(\C)[C@H](OC(C)=O)C/C=C(/C)C[C@@H](OC(=O)/C(=C/CO)CO)C12 (stereo partly drawn) | nt | nt | 0.95
C[C@@H]1CCCCO[C@@H](CN(C)Cc2ccc(Cl)c(Cl)c2)[C@@H](C)CN([C@H](C)CO)C(=O)c2cc(NS(=O)(=O)c3ccc(F)cc3)ccc2O1 | 56* | -53 | -0.022
C[C@@H]1CCCCO[C@@H](CN(C)Cc2ccc3c(c2)OCO3)[C@@H](C)CN([C@H](C)CO)C(=O)c2cc(NC(=O)Nc3ccc(F)cc3)ccc2O1 | 43 | 7 | 0.36
O=C(NO)c1ccc(C(=O)N/N=C/c2cc(Br)cs2)cc1 | -13 | -7 | 0.37
O=C(NO)c1cccc(C(=O)N/N=C/c2cccc(O)c2O)c1 | 1 | -27 | -0.44
